Values after ≈ are worked out from the molar mass of the structure shown. Active and inactive are the calls of the source. The calls are words filed in the database; no cut-off is given here.
Experiments:
[1] = Inhibition of chymotryptic-like activity of human 20S proteasome using Suc-LLVY-AMC as substrate measured every min over 30 mins by fluorescence assay
[2] = Inhibition of NFkappaB-mediated gene transcription in human HeLa cells after 1 hr by Dual-Glo luciferase reporter assay; assay type: cell-based
THP-1 [3] = experiment: Cytotoxicity against bortezomib-resistant human THP1 cells assessed as cell viability at 10 uM after 72 hrs by MTS assay relative to vehicle-treated control; assay type: functional; conditions: for viability at 10 µM: THP-1, 72 h, read-out: Activity
Procedure, shortened: (§1)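 THP-1 cells in RPMI-1640 with 10% FBS, penicillin/streptomycin, 1 mM sodium pyruvate and 0.2 mM L-glutamine at 37°C, 5% CO2. […] Compound in DMSO, final 10 μM, 0.5% DMSO, 72 h. MTS (CellTiter 96 AQueous One) read at 490 nm, background-subtracted, as % of vehicle.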

THP-1 [4] = experiment: Cytotoxicity against wild type human THP1 cells assessed as cell viability at 10 uM after 72 hrs by MTS assay relative to vehicle-treated control; assay type: functional; conditions: THP-1, 72 h, read-out: Activity; procedure, shortened: as §1
[5] = Solubility of the compound in dextrose-water solution at pH 6.5 after 5 mins; assay type: physicochemical; conditions: buffer, pH 6.5, 5 min
Procedure, shortened: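 1 mL of 5% dextrose in water is brought to pH 6.5 with 3 μl 2 N HCl. Solid is added in 0.5 mg portions, then 0.1 mg near saturation. Each addition is vortexed 40 s and sonicated 30 s at 37.5°C, then held 5 min at 37.5°C and judged visually.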

Homo sapiens [6] = species on record: Homo sapiens; experiment: Non-competitive inhibition of chymotryptic-like activity of human 20S proteasome using Suc-LLVY-AMC as substrate
Procedure, shortened: (§2)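 Kinetics: purified human 20S proteasome with vehicle or inhibitor at 1.25, 2.5 or 5 μM across varying Suc-LLVY-AMC concentrations. Velocity is followed by AMC fluorescence as in the activity assay. Vmax and Km come from Michaelis-Menten fits with a Lineweaver-Burk plot.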

Homo sapiens [7] = species on record: Homo sapiens; experiment: Non-competitive inhibition of chymotryptic-like activity of human 20S proteasome using Suc-LLVY-AMC as substrate at 1.25 to 5 uM; procedure, shortened: as §2
[8] = Inhibition of 20S proteasome (unknown origin); design: species or system Homo sapiens
THP-1 [9] = experiment: cells; conditions: Homo sapiens, THP-1, 72 h, read-out: Activity
THP-1 [10] = experiment: Cytotoxicity against wild type human THP1 cells assessed as cell viability at 0.5 uM after 72 hrs by MTS assay relative to vehicle-treated control; conditions: THP-1, 72 h, read-out: Activity

IC50 [1] | SMILES | further results
130 nM | CCOC(=O)[C@]1(c2ccccc2)N=C(c2ccc(OC)cc2)N(Cc2ccccc2)[C@@H]1c1ccc(NCC2CCCCC2)cc1 (racemic) | viability at 10 µM (THP-1 [3]): 5%; viability at 10 µM (THP-1 [4]): 4%
> 10000 nM | c1ccc(CN2C(c3ccccc3)=N[C@@H](c3ccccc3)[C@H]2c2ccccc2)cc1 | IC50 [2]: > 10000 nM
4810 nM | CCOC(=O)[C@]1(c2ccccc2)N=C(c2ccccc2)N(Cc2ccccc2)[C@@H]1c1ccc(C(F)(F)F)cc1 | 
> 10000 nM | CCOC(=O)[C@]1(c2ccccc2)N=C(c2ccccc2)N[C@@H]1c1ccccc1 | 
1080 nM | CCOC(=O)[C@]1(c2ccccc2)N=C(c2ccccc2)N(Cc2ccccc2)[C@@H]1c1ccc(NS(=O)(=O)c2ccccc2)cc1 (racemic) | 
> 10000 nM | CCOC(=O)[C@]1(c2ccccc2)N=C(c2ccc(OC)cc2)N(Cc2ccccc2)[C@@H]1c1ccc(C#N)cc1 (racemic) | 
> 10000 nM | CCOC(=O)[C@]1(c2ccccc2)N=C(c2ccccc2)N(Cc2ccccc2)[C@@H]1c1ccncc1 | 
910 nM | CCOC(=O)[C@]1(c2ccccc2)N=C(c2ccc(OC)cc2)N(Cc2ccccc2)[C@@H]1c1ccc(NS(=O)(=O)C2CC2)cc1 (racemic) | 
1220 nM | CCOC(=O)[C@]1(c2ccccc2)N=C(c2ccc(OC)cc2)N(Cc2ccccc2)[C@@H]1c1ccc(NS(=O)(=O)N(C)C)cc1 (racemic) | 
2730 nM | CCOC(=O)[C@]1(c2ccccc2)N=C(c2ccccc2)N(Cc2ccc(OC)cc2)[C@@H]1c1ccccc1 | 
3710 nM | CCOC(=O)[C@]1(c2ccccc2)N=C(c2ccccc2)N(Cc2ccc(F)cc2)[C@@H]1c1ccccc1 | 
6130 nM | CCOC(=O)[C@]1(c2ccccc2)N=C(c2ccccc2)N(Cc2ccccc2)[C@@H]1c1ccco1 | 
2020 nM | CCOC(=O)[C@]1(c2ccccc2)N=C(c2ccccc2)N(Cc2ccc(Cl)cc2)[C@@H]1c1ccccc1 | solubility [5]: < 500 µg/mL
2400 nM | O=C(OCc1ccccc1)[C@]1(c2ccccc2)N=C(c2ccccc2)N(Cc2ccccc2)[C@@H]1c1ccccc1 | IC50 [2]: 3500 nM
> 10000 nM | CCOC(=O)[C@]1(c2ccccc2)N=C(c2ccccc2)N(Cc2ccccc2)[C@@H]1c1ccc(S(C)(=O)=O)cc1 (racemic) | 
> 10000 nM | NC(=O)[C@]1(c2ccccc2)N=C(c2ccccc2)N(Cc2ccccc2)[C@@H]1c1ccccc1 | IC50 [2]: > 20000 nM

Continued, molecule first:

SMILES | IC50 [1] | further results
CCOC(=O)[C@]1(c2ccccc2)N=C(c2ccc(OC)cc2)N(Cc2ccccc2)[C@@H]1c1ccc(NS(=O)(=O)c2ccccc2)cc1 (racemic) | 580 nM | 
c1ccc(CN2C(c3ccccc3)=N[C@H](c3ccccc3)[C@H]2c2ccccc2)cc1 | 1400 nM | IC50 [2]: 4600 nM
CCOC(=O)[C@]1(c2ccccc2)N=C(c2ccccc2)N(Cc2ccccc2)[C@@H]1c1ccc(Cl)cc1 | 2230 nM | 
CCOC(=O)[C@]1(c2ccccc2)N=C(c2ccc(OC)cc2)N(Cc2ccccc2)[C@@H]1c1ccc(NS(=O)(=O)c2ccc(OC)cc2OC)cc1 (racemic) | 530 nM | 
CCOC(=O)[C@]1(c2ccccc2)N=C(c2ccccc2)N(C(=O)c2ccccc2)[C@@H]1c1ccccc1 | > 10000 nM | 
CCOC(=O)[C@]1(c2ccccc2)N=C(c2ccc(OC)cc2)N(Cc2ccccc2)[C@@H]1c1ccc(NCc2ccc(O)cc2)cc1 (racemic) | 540 nM | viability at 10 µM (THP-1 [3]): 36%; viability at 10 µM (THP-1 [4]): 23%
CCOC(=O)[C@]1(c2ccccc2)N=C(c2ccccc2)N(Cc2ccccc2)[C@@H]1c1ccc([N+](=O)[O-])cc1 | 6710 nM | 
CCOC(=O)[C@]1(c2ccccc2)N=C(c2ccccc2)N(Cc2ccccc2)[C@@H]1c1ccccc1 | 2580 nM | Activity (THP-1 [3]): Active; solubility [5]: 1910 µg/mL (≈ 4150 µM); inhibition (Homo sapiens [6]): Active; IC50 [2]: 2500 nM
CCOC(=O)[C@]1(c2ccccc2)N=C(c2ccc(Br)cc2)N(Cc2ccccc2)[C@@H]1c1ccccc1 (racemic) | 3190 nM | 
CCOC(=O)[C@]1(c2ccccc2)N=C(c2ccccc2)N(C(C)=O)[C@@H]1c1ccccc1 | > 10000 nM | 
CCOC(=O)[C@]1(c2ccccc2)N=C(c2ccc(OC)cc2)N(Cc2ccccc2)[C@@H]1c1ccc(NS(=O)(=O)Cc2ccccc2)cc1 | 1080 nM | 
CCOC(=O)[C@]1(c2ccccc2)N=C(c2ccccc2)N(Cc2ccc(Br)cc2)[C@@H]1c1ccccc1 | 1900 nM | solubility [5]: < 500 µg/mL
CCOC(=O)[C@]1(c2ccccc2)N=C(c2ccccc2)N(Cc2ccccc2)[C@@H]1c1ccc(NCc2ccccc2)cc1 (racemic) | 470 nM | 
CCOC(=O)[C@]1(c2ccccc2)N=C(c2ccc(OC)cc2)N(Cc2ccccc2)[C@@H]1c1ccccc1 (racemic) | 1270 nM | 
CCOC(=O)[C@]1(c2ccccc2)N=C(c2ccccc2)N(Cc2ccccc2)[C@@H]1c1ccc(N)cc1 | 3520 nM | 
CCOC(=O)[C@]1(c2ccccc2)N=C(c2ccc(OC)cc2)N(Cc2ccccc2)[C@@H]1c1ccc(C(N)=O)cc1 (racemic) | > 10000 nM | 
CCOC(=O)[C@]1(c2ccccc2)N=C(c2ccc(OC)cc2)N(Cc2ccccc2)[C@@H]1c1ccc(N)cc1 (racemic) | 1970 nM | viability at 10 µM (THP-1 [3]): 98%; viability at 10 µM (THP-1 [4]): 44%
CCOC(=O)[C@]1(c2ccccc2)N=C(c2ccc(OC)cc2)N(Cc2ccccc2)[C@@H]1c1ccc(NC(=N)N)cc1 (racemic) | 630 nM | 
c1ccc(CN2CCN=C2c2ccccc2)cc1 | > 10000 nM | IC50 [2]: > 10000 nM
O=C(OCCO)[C@]1(c2ccccc2)N=C(c2ccccc2)N(Cc2ccccc2)[C@@H]1c1ccccc1 (racemic) | 3200 nM | IC50 [2]: 10900 nM
CCOC(=O)[C@]1(c2ccccc2)N=C(c2ccc(OC)cc2)N(Cc2ccccc2)[C@@H]1c1ccc(NC(=O)c2ccccc2)cc1 (racemic) | 1440 nM | 
CCOC(=O)[C@]1(c2ccccc2)N=C(c2ccc(OC)cc2)N(Cc2ccccc2)[C@@H]1c1ccc(NCc2cc(OC)c(OC)c(OC)c2)cc1 (racemic) | 370 nM | viability at 10 µM (THP-1 [3]): 34%; viability at 10 µM (THP-1 [4]): 24%
CCOC(=O)[C@]1(c2ccccc2)N=C(c2ccccc2)N(Cc2ccccc2)[C@@H]1c1ccc(SC)cc1 (racemic) | 2770 nM | 
COC(=O)[C@]1(c2ccccc2)N=C(c2ccccc2)N(Cc2ccccc2)[C@@H]1c1ccccc1 | 5400 nM | IC50 [2]: 7500 nM
CCOC(=O)[C@]1(c2ccccc2)N=C(c2ccc(OC)cc2)N(Cc2ccccc2)[C@@H]1c1ccc(NCc2ccccc2)cc1 (racemic) |  | viability at 10 µM (THP-1 [3]): 19%; viability at 10 µM (THP-1 [4]): 4%; inhibition (Homo sapiens [7]): Active
CCOC(=O)[C@]1(c2ccccc2)N=C(c2ccc(OC)cc2)N(Cc2ccccc2)[C@@H]1c1ccc(NC(C)=O)cc1 (racemic) | 2170 nM | 
CCOC(=O)[C@]1(c2ccccc2)N=C(c2ccccc2)N(S(=O)(=O)c2ccc(C)cc2)[C@@H]1c1ccccc1 | > 10000 nM | 
CCOC(=O)[C@]1(c2ccccc2)N=C(c2ccccc2)N(Cc2ccco2)[C@@H]1c1ccccc1 | 7040 nM | 
CC(C)C[C@H](NC(=O)[C@H](Cc1ccccc1)NC(=O)c1cnccn1)B(O)O [BORTEZOMIB] |  | IC50 [8]: 5 nM; viability at 0.5 µM (THP-1 [9]): 68%; viability at 0.5 µM (THP-1 [10]): < 5%
c1ccc(Cn2c(-c3ccccc3)nc(-c3ccccc3)c2-c2ccccc2)cc1 | > 10000 nM | IC50 [2]: > 10000 nM

Reference: ChEMBL document CHEMBL2406988, “Inhibition of the human proteasome by imidazoline scaffolds” (J Med Chem, 2013)
